From ChEMBL document CHEMBL1135495, “New p-methylsulfonamido phenylethylamine analogues as class III antiarrhythmic agents: design, synthesis, biological assay, and 3D-QSAR analysis” (2002)

How the values were obtained:
Cavia porcellus [1] = species on record: Cavia porcellus; experiment: (§1) Percent change for delaying effective refractory period (ERP) in guinea pig at 10e-5 M concentration; assay type: functional
In short: (§2)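 Isolated atria, left atria preloaded 10 mN and paced at 1 s⁻¹ with square-wave pulses at twice-threshold voltage. ERP was measured by paired electrical stimulation after a 1 h Tyrode's equilibration with washouts every 15 min. Drug was added cumulatively at 15 min intervals, with final concentrations rising geometrically. ERP was read 10 min after each addition.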

Cavia porcellus [2] = species on record: Cavia porcellus; experiment: Percent change of force of constriction measured in guinea pig at 10e-5 M concentration; assay type: functional
In short: (§3)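 Left atria under 10 mN preload, driven at 1 s⁻¹ by square-wave pulses at twice-threshold voltage. Isometric contractions were recorded via a strain gauge after a 1 h Tyrode's equilibration. Cumulative drug additions were made every 15 min, with final concentrations rising geometrically. The inotropic effect was determined 10 min after each addition.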

Cavia porcellus [3] = species on record: Cavia porcellus; experiment: Percent change in heart rate measured in guinea pig at 10e-5 M concentration; assay type: functional
In short: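 Spontaneously beating right atria, with contractions recorded in parallel to give beating rate. Tissue equilibrated 1 h in Tyrode's, washed every 15 min. Drug was added to the bath cumulatively at 15 min intervals in geometrically increasing final concentrations. The chronotropic effect was read 10 min after each addition.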

Cavia porcellus [4] = species on record: Cavia porcellus; experiment: Effective concentration for delaying effective refractory period (ERP) 10 ms in guinea pig; assay type: functional; in short: as §2
Cavia porcellus [5] = species on record: Cavia porcellus; experiment: Percent change of force of constriction measured in guinea pig at 10e-5 M concentration; N means No effect.; assay type: functional; in short: as §3
Cavia porcellus [6] = species on record: Cavia porcellus; experiment: Effective concentration for delaying effective refractory period (ERP) 10 ms in guinea pig; N means No effect at 10E-5 M; assay type: functional; in short: as §2
Cavia porcellus [7] = species on record: Cavia porcellus; experiment: Percent change for delaying effective refractory period (ERP) in guinea pig at 10e-5 M concentration; N means No effect.; assay type: functional; in short: as §2
Cavia porcellus [8] = species on record: Cavia porcellus; experiment: as §1; assay type: functional, organism-based; in short: as §2
Cavia porcellus [9] = species on record: Cavia porcellus; experiment: Percent change of force of constriction measured in guinea pig at 10e-5 M concentration; Nf means No effect.; assay type: functional; in short: as §3
Cavia porcellus [10] = species on record: Cavia porcellus; experiment: No effect was observed for ERP at 10x (10e-5) M concentration; N means No effect at 10E-5 M; assay type: functional; in short: as §2

| Compound | Delta ERP (Cavia porcellus [1]) | Delta FC (Cavia porcellus [2]) | Delta HR (Cavia porcellus [3]) | C (Cavia porcellus [4]) | N (Cavia porcellus [5]) | N (Cavia porcellus [6]) | N (Cavia porcellus [7]) | N (Cavia porcellus [8]) | N (Cavia porcellus [9]) | N (Cavia porcellus [10]) |
| --- | --- | --- | --- | --- | --- | --- | --- | --- | --- | --- |
| CN(CCc1ccc(NS(C)(=O)=O)cc1)Cc1ccc(Cl)cc1 | 7.06% | 8.33% | -14.5% | 2.24 µM |  |  |  |  |  |  |
| CS(=O)(=O)Nc1ccc(CCN(CCOc2ccc(NS(C)(=O)=O)cc2)Cc2ccccc2)cc1 | 17.5% | 24.8% | -32% | 0.016 µM |  |  |  |  |  |  |
| COc1ccc(CN(CCc2ccc(NS(C)(=O)=O)cc2)C(=O)c2ccccc2)cc1 | 6.33% | 33.3% | -3.7% | 6.18 µM |  |  |  |  |  |  |
| CS(=O)(=O)Nc1ccc(CCN(Cc2ccccc2)Cc2ccc(Cl)cc2)cc1 | 14.5% | 25% | 16% | 1.05 µM |  |  |  |  |  |  |
| CS(=O)(=O)Nc1ccc(CCN(CCOc2ccc(NS(C)(=O)=O)cc2)C(=O)c2ccccc2)cc1 | 19% | 25% | -28.4% | 0.039 µM |  |  |  |  |  |  |
| CS(=O)(=O)Nc1ccc(CCN(CCOc2cccc3ccccc23)C(=O)c2ccccc2)cc1 | 5.33% | 33.3% | -20% | 8.67 µM |  |  |  |  |  |  |
| CS(=O)(=O)N(c1ccc(CCN(Cc2ccccc2)Cc2ccccc2)cc1)S(C)(=O)=O | 9.56% |  | -16% | 0.653 µM | No effect |  |  |  |  |  |
| COc1ccc(CN(CCc2ccc(NS(C)(=O)=O)cc2)C(C)=O)cc1 |  | 14.3% | -18.2% |  |  | No effect | No effect |  |  |  |
| CS(=O)(=O)Nc1ccc(CCN(Cc2ccccc2)Cc2ccccc2)cc1 | 16.1% |  | -25% | 0.27 µM | No effect |  |  |  |  |  |
| CN(CCc1ccc(NS(C)(=O)=O)cc1)Cc1ccccc1 | 12.2% | 16.7% | -20% | 0.372 µM |  |  |  |  |  |  |
| C=CCN(CCOc1cccc2ccccc12)CCc1ccc(NS(C)(=O)=O)cc1 | 9.77% | 16.7% | -15.2% | 0.315 µM |  |  |  |  |  |  |
| Cc1ccc(CN(C)CCc2ccc(N(S(C)(=O)=O)S(C)(=O)=O)cc2)cc1 | 12.6% | -11.8% | -15.4% | 0.953 µM |  |  |  |  |  |  |
| CS(=O)(=O)Nc1ccc(CCN(CCOc2ccc(NS(C)(=O)=O)cc2)CCOc2ccc(NS(C)(=O)=O)cc2)cc1 | 13.5% | 20% | -26.7% | 0.383 µM |  |  |  |  |  |  |
| CS(=O)(=O)Nc1ccc(CCN(CCOc2ccc(NS(C)(=O)=O)cc2)S(C)(=O)=O)cc1 |  | 16.7% | -18.8% |  |  | No effect at 10E-5 M |  | No effect at 10E-5 M |  |  |
| CS(=O)(=O)Nc1ccc(CCNCCOc2ccc(NS(C)(=O)=O)cc2)cc1 [N-DESMETHYLDOFETILIDE] | 9.39% | 33.7% | -23.8% | 0.023 µM |  |  |  |  |  |  |
| CS(=O)(=O)Nc1ccc(CCN(CCOc2ccc(NS(C)(=O)=O)cc2)Cc2ccc(Cl)cc2)cc1 | 9.29% | 20% | -40.6% | 0.037 µM |  |  |  |  |  |  |
| CN(CCOc1cccc2ccccc12)CCc1ccc(N(S(C)(=O)=O)S(C)(=O)=O)cc1 | 12% |  | -20.7% | 0.203 µM | No effect |  |  |  |  |  |
| COc1ccccc1CN(C)CCc1ccc(NS(C)(=O)=O)cc1 | 15.6% | 38.3% | -26.7% | 0.155 µM |  |  |  |  |  |  |

| Compound | Delta ERP (Cavia porcellus [1]) | Delta FC (Cavia porcellus [2]) | Delta HR (Cavia porcellus [3]) | C (Cavia porcellus [4]) | N (Cavia porcellus [5]) | N (Cavia porcellus [6]) | N (Cavia porcellus [7]) | N (Cavia porcellus [8]) | N (Cavia porcellus [9]) | N (Cavia porcellus [10]) |
| --- | --- | --- | --- | --- | --- | --- | --- | --- | --- | --- |
| CN(CCc1ccc(N(S(C)(=O)=O)S(C)(=O)=O)cc1)C1CCCCC1 | 6.24% |  | -8.36% | 4.39 µM |  |  |  |  | No effect |  |
| C=CCN(CCOc1ccc(NS(C)(=O)=O)cc1)CCc1ccc(NS(C)(=O)=O)cc1 | 12.4% |  | -5.26% | 0.267 µM | No effect |  |  |  |  |  |
| COc1ccc(CN(CCc2ccc(NS(C)(=O)=O)cc2)Cc2ccc(Cl)cc2)cc1 | 19.3% | 15% | -9.09% | 0.068 µM |  |  |  |  |  |  |
| CC(=O)N(CCOc1ccc(NS(C)(=O)=O)cc1)CCc1ccc(NS(C)(=O)=O)cc1 | 16.9% | 17.5% | -20.6% | 0.021 µM |  |  |  |  |  |  |
| COc1ccc(CN(CCc2ccc(N(S(C)(=O)=O)S(C)(=O)=O)cc2)Cc2ccccc2)cc1 | 9.09% | -20% | -27.3% | 0.79 µM |  |  |  |  |  |  |
| C=CCN(CCOc1cccc2ccccc12)CCc1ccc(N(S(C)(=O)=O)S(C)(=O)=O)cc1 |  | 16.7% | -8.33% |  |  | No effect | No effect |  |  |  |
| CS(=O)(=O)N(c1ccc(CCN(Cc2ccccc2)Cc2ccc3c(c2)OCO3)cc1)S(C)(=O)=O | 9.46% | -20% | -18.3% | 0.38 µM |  |  |  |  |  |  |
| CN(CCc1ccc(NS(C)(=O)=O)cc1)C1CCCCC1 | 6.45% | 8.33% | -8% | 4.79 µM |  |  |  |  |  |  |
| COc1ccc(CN(C)CCc2ccc(N(S(C)(=O)=O)S(C)(=O)=O)cc2)cc1 | 8.7% | 25% | -19.2% | 1.17 µM |  |  |  |  |  |  |
| CS(=O)(=O)N(c1ccc(CCN(CCOc2cccc3ccccc23)Cc2ccccc2)cc1)S(C)(=O)=O |  | 25% | -17.9% |  |  |  | No effect |  |  | No effect |
| CS(=O)(=O)Nc1ccc(CCN(CCOc2cccc3ccccc23)Cc2ccccc2)cc1 |  | 25% | -31.8% |  |  | No effect | No effect |  |  |  |
| CN(CCc1ccc(NS(C)(=O)=O)cc1)Cc1ccc2c(c1)OCO2 | 6.16% | 17.2% | -15.3% | 0.89 µM |  |  |  |  |  |  |
| COc1ccccc1CN(CCc1ccc(NS(C)(=O)=O)cc1)Cc1ccccc1 | 10.9% | -14.3% | -28.2% | 0.141 µM |  |  |  |  |  |  |
| CN(CCOc1cccc2ccccc12)CCc1ccc(NS(C)(=O)=O)cc1 | 20.2% | 20.3% | -28.5% | 0.293 µM |  |  |  |  |  |  |
| CC(=O)N(CCOc1cccc2ccccc12)CCc1ccc(NS(C)(=O)=O)cc1 | 58.4% | -37.9% | -46.2% | 0.05 µM |  |  |  |  |  |  |
| Cc1ccc(CN(CCc2ccc(N(S(C)(=O)=O)S(C)(=O)=O)cc2)Cc2ccccc2)cc1 | 5.71% | 25% | 16% | 0.62 µM |  |  |  |  |  |  |
| CN(CCOc1ccc(NS(C)(=O)=O)cc1)CCc1ccc(NS(C)(=O)=O)cc1 [DOFETILIDE] | 24% | 17.1% | -30% | 0.011 µM |  |  |  |  |  |  |
| COc1ccc(CN(CCOc2ccc(NS(C)(=O)=O)cc2)CCc2ccc(NS(C)(=O)=O)cc2)cc1 | 12.1% | 14.3% | -25.8% | 0.21 µM |  |  |  |  |  |  |
